Converted amounts (≈) assume the structure as drawn.

Here are results for 9 compounds from ChEMBL document CHEMBL4808225, “Discovery and Characterization of Selective and Ligand-Efficient DYRK Inhibitors” (J Med Chem, 2021).

Data set [1] has as its target T1, Dual specificity tyrosine-phosphorylation-regulated kinase 1A (Homo sapiens, UniProt Q13627). Briefly: Binding affinity to biotinylated DYRK1A (unknown origin) expressed in Escherichia coli BL21 (DE3) assessed as dissociation constant measured up to 5 min by SPR method. A general note: Surface plasmon resonance follows binding to a sensor surface in real time, without labels.

The target in data set [2] is T1, Dual specificity tyrosine-phosphorylation-regulated kinase 1A. Nature of the data set: Displacement of Kinase tracer 236 from biotinylated DYRK1A (unknown origin) expressed in Escherichia coli BL21 (DE3) incubated for 1.5 hrs by TR-FRET assay. In general terms: TR-FRET usually uses a lanthanide donor and a delayed reading to cut background.
Data set [3] has as its target Dual specificity tyrosine-phosphorylation-regulated kinase 1B (Homo sapiens) (UniProt Q9Y463). Nature of the data set: Inhibition of wild-type human full length DYRK1B (M1 to S629 residues) expressed in bacterial expression system assessed as remaining activity at 1 uM by Kinomescan method relative to control. The procedure, abridged:
(§1)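 KINOMEscan competition binding panel run with inhibitor at 1 μM; read-out is remaining kinase activity (percent of control).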

The target of data set [4] is T2, Dual specificity tyrosine-phosphorylation-regulated kinase 2 (Homo sapiens) (UniProt Q92630).
T2 sequence (whole entry): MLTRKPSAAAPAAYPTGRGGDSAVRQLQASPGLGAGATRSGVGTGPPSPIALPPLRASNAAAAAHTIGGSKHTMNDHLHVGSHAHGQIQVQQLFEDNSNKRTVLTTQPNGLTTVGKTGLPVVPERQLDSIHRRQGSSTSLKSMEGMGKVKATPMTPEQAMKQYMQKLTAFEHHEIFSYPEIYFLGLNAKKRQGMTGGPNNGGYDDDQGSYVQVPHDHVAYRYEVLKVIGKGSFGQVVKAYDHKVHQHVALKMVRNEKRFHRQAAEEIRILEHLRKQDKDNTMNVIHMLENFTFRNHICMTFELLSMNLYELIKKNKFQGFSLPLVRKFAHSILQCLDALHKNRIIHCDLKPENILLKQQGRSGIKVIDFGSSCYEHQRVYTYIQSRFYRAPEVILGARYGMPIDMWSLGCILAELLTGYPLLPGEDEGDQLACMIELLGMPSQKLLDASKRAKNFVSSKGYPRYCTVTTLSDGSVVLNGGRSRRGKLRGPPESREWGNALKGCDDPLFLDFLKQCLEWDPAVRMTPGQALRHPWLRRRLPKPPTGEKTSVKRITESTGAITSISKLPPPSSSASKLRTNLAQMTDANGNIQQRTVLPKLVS
Nature of the data set: Inhibition of wild-type human full length DYRK2 (M1 to S528 residues) expressed in mammalian expression system assessed as remaining activity at 1 uM by Kinomescan method relative to control. The procedure, abridged:
as §1

The target of data set [5] is Dual specificity protein kinase CLK2 (Homo sapiens) (UniProt P49760). Briefly: Inhibition of wild-type human partial length CLK2 (D144 to R498 residues) expressed in bacterial expression system assessed as remaining activity at 1 uM by Kinomescan method relative to control. In a few lines: as §1
Sequence of Dual specificity protein kinase CLK2 (Homo sapiens) (P49760 whole entry, looked up, the tested form may be a part): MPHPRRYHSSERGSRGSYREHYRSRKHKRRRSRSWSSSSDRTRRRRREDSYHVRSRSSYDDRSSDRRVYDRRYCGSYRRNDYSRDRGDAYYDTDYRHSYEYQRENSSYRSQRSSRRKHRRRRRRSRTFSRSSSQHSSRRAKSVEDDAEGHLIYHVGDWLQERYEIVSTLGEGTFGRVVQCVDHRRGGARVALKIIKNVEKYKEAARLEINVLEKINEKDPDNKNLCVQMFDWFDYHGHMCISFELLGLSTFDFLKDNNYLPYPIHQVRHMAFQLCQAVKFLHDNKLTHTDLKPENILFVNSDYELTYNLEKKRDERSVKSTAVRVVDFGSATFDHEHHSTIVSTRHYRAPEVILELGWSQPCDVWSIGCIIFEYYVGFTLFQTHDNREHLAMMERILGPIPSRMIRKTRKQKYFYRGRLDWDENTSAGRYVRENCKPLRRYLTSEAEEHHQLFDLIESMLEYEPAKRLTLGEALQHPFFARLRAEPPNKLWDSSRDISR
Data set [6] concerns the target Dual specificity protein kinase CLK1 (Homo sapiens, UniProt P49759). Briefly: Inhibition of wild-type human full length CLK1 (M1 to I484 residues) expressed in bacterial expression system assessed as remaining activity at 1 uM by Kinomescan method relative to control. In a few lines:
as §1

The nature of data set [7]: Metabolic stability in rat liver microsomes. The class given is ADME, Microsome. Particulars: read-out: Stabilty. For orientation: Liver microsomes are a subcellular fraction often used to study metabolism.
Data set [8] is described as follows: Metabolic stability in human liver microsomes. The class given is ADME, Microsome. The conditions noted are these: read-out: Stabilty.
The nature of data set [9]: Thermodynamic solubility of the compound at pH 6.8. Type of data set: physicochemical. The conditions noted are these: buffer, read-out: Therm_solubility. The procedure, abridged: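 Thermodynamic solubility measured at pH 6.8 in a single experiment, reported in […].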
The target in data set [10] is Glycogen synthase kinase-3 beta (Homo sapiens) (UniProt P49841). Nature of the data set: Inhibition of wild-type human full length GSK3B (M1 to T433 residues) expressed in mammalian expression system assessed as remaining activity at 1 uM by Kinomescan method relative to control. The procedure, abridged: as §1
Sequence of Glycogen synthase kinase-3 beta (Homo sapiens) (P49841 whole entry, looked up, the tested form may be a part): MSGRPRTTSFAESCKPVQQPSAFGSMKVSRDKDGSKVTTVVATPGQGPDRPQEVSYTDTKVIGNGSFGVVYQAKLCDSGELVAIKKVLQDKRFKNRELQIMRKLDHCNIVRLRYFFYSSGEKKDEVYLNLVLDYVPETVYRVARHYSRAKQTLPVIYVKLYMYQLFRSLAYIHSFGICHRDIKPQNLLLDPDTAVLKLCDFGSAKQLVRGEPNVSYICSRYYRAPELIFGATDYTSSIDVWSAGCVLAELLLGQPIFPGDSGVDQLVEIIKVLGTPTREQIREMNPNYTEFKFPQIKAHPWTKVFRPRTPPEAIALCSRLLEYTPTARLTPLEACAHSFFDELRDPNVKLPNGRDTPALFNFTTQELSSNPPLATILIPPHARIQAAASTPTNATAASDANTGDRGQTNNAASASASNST
In data set [11] the target is Cyclin-dependent kinase 2 (Homo sapiens) (UniProt P24941). Briefly: Inhibition of wild-type human full length CDK2 (M1 to L298 residues) expressed in bacterial expression system assessed as remaining activity at 1 uM by Kinomescan method relative to control. In a few lines: as §1
Data set [12] has as its target Dual specificity protein kinase CLK3 (Homo sapiens) (UniProt P49761). Briefly: Inhibition of wild-type human full length CLK3 (M1 to R490 residues) expressed in bacterial expression system assessed as remaining activity at 1 uM by Kinomescan method relative to control. In a few lines: as §1
The target of data set [13] is T1, Dual specificity tyrosine-phosphorylation-regulated kinase 1A. Nature of the data set: Inhibition of human DYRK1A-mediated tau phosphorylation expressed in HEK293 cells incubated for 2 hrs by ELISA. Type of data set: cell-based.

Sequence of Dual specificity tyrosine-phosphorylation-regulated kinase 1B (Homo sapiens) (Q9Y463 whole entry, looked up, the tested form may be a part): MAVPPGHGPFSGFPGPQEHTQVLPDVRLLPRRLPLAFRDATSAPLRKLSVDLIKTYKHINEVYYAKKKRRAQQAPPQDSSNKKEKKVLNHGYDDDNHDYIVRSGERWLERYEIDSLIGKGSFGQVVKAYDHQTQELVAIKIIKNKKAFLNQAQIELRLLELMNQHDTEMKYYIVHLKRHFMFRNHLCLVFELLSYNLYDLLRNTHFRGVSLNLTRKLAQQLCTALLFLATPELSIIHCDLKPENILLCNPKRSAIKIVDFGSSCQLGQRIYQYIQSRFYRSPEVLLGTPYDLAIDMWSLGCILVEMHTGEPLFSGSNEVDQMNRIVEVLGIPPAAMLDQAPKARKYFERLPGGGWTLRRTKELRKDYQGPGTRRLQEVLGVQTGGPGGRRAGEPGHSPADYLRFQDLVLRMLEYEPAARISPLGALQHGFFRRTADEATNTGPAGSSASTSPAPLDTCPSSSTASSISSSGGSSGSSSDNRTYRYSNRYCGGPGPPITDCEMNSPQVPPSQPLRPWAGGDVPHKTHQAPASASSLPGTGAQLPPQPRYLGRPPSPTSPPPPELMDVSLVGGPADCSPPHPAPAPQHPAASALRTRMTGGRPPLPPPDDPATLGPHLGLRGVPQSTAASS
Sequence of Dual specificity protein kinase CLK1 (P49759 whole entry, looked up, the tested form may be a part): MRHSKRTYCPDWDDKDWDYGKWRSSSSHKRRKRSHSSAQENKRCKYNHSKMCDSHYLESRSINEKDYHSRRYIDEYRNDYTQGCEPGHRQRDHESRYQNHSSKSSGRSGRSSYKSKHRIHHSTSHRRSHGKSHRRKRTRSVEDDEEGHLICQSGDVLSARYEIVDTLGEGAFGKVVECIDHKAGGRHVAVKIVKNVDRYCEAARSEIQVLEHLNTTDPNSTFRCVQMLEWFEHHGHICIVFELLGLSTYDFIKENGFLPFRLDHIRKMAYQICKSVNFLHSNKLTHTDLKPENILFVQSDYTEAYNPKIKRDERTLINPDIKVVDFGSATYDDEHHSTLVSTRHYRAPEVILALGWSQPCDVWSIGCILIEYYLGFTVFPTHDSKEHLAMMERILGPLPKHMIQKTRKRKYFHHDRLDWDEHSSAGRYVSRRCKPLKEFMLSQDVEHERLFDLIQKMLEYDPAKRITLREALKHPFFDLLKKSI
Sequence of Dual specificity protein kinase CLK3 (Homo sapiens) (P49761 whole entry, looked up, the tested form may be a part): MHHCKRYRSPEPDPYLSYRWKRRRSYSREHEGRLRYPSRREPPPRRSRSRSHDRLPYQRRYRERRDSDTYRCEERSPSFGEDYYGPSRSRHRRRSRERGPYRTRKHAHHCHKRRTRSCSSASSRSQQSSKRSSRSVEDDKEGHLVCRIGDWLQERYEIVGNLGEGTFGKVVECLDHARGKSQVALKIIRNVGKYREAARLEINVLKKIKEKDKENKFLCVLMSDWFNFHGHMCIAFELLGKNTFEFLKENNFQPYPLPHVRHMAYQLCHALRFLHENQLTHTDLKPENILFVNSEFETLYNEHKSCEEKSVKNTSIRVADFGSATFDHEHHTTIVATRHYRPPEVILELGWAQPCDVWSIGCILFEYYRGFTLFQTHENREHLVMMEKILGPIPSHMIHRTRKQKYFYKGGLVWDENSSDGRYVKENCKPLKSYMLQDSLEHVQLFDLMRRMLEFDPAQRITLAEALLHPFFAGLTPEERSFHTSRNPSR

As usually defined, the Kd is the constant that tells how readily two partners part at equilibrium. Broadly, the IC50 is the point on the concentration scale where inhibition reaches its midpoint. Lower therefore signals inhibition by little substance. For `Nc1nccc(-c2cnn3ncccc23)n1`, the Kd in data set [1] was 134 nM. In [2], the half-maximal inhibitory concentration (IC50) is 525 nM.

`CN(C)c1nccc(-c2cnc3ncccn23)n1`: the Activity in [3] was 6.2%; in data set [4], 35%; in data set [5], 31%; in [6], 20%; in data set [10], 77%; in [11], 86%. For the same compound, the Activity in data set [12] stood at 56%. Besides, the values for the microsomal CLint in data set [7] and in data set [8] were 96 µL/min/mg and 154 µL/min/mg, respectively. Moreover, in [9], the solubility thermodynamic was determined as 470 µg/mL (≈ 1960 µM). The compound further showed an IC50 in data set [2] of 158 nM.

With `CNc1nccc(-c2cnn3ncccc23)n1`, the Kd in data set [1] came to 55 nM. Besides, the concentration for half-maximal inhibition (IC50) in data set [2] is 182 nM.

For the compound `CN(C)c1ncnc(-c2cnn3ncccc23)n1`, in [1], the dissociation constant (Kd) worked out at 153 nM. In addition, the microsomal CLint was 105 µL/min/mg in data set [7] and 93.6 µL/min/mg in data set [8]. Moreover, the solubility thermodynamic in data set [9] was found to be 50 µg/mL (≈ 207 µM). In [2], this compound had an IC50 of 182 nM.

Take `c1cnn2ncc(-c3ccnc(N4CCC45COC5)n3)c2c1`: the Kd in data set [1] was found to be 64 nM. For the same compound, the Activity in data set [3] worked out at 8.3%; in [4] it was 11%; in data set [5], 13%; in data set [6], 33%; in data set [10], 75%; in [11], 100%. The Activity in [12] amounted to 54%. Further, the figures for the microsomal CLint in data set [7] and in [8] were 119 µL/min/mg and 126 µL/min/mg, respectively. The solubility thermodynamic in data set [9] was determined as 60 µg/mL (≈ 204 µM). In data set [2], this compound gave an IC50 of 79.4 nM.

Consider `CN(c1nccc(-c2cnn3ncccc23)n1)C1CC1`, for which the dissociation constant Kd in data set [1] was determined as 90.4 nM. Also, the Activity worked out at 43% in data set [3]; 100% in data set [4]; 95% in data set [5]; 79% in data set [6]; 91% in [10]; 100% in [11]. The Activity in data set [12] is 96%. The values for the microsomal CLint in data set [7] and in data set [8] were 434 µL/min/mg and 71 µL/min/mg, respectively. In addition, in data set [9], the solubility thermodynamic is 60 µg/mL (≈ 225 µM). The half-maximal inhibitory concentration (IC50) in [2] is 115 nM.

As to `COc1ccnn2ncc(-c3ccnc(N(C)C)n3)c12`, the Activity is 0.7% in [3]; 24% in data set [4]; 12% in data set [5]; 7.8% in data set [6]; 100% in data set [10]; 100% in data set [11]. The Activity in [12] was 83%. The figures for the microsomal CLint in [7] and in [8] were 77 µL/min/mg and 89 µL/min/mg, respectively. Further, the solubility thermodynamic in data set [9] was determined as 70 µg/mL (≈ 259 µM). In data set [2], this compound gave an IC50 of 138 nM.

With `CN(C)c1ncc(F)c(-c2cnn3ncccc23)n1`, in data set [1], the dissociation constant Kd is 12 nM. Further, the Activity in data set [3] stood at 71%; in [4], 55%; in data set [5] it was 54%; in data set [6] it was 53%; in data set [10], 93%; in [11], 100%. Also, in [12], the Activity came to 84%. For the same compound, the microsomal CLint in data set [7] was 983 µL/min/mg; in data set [8] it was 697 µL/min/mg. In addition, the IC50 in data set [13] is 250 nM; in data set [2], 57.5 nM. Also, in data set [9], the solubility thermodynamic was found to be 30 µg/mL (≈ 116 µM).

Consider `CN(C)c1ncc(Cl)c(-c2cnn3ncccc23)n1`, for which the Kd in data set [1] was 963 nM. For the same compound, the half-maximal inhibitory concentration (IC50) in data set [2] is 331 nM.
